Test results as given in paper PMC4339026 (Biopolymers, 2014).
Entries after “also recorded” stand apart in the source; their conditions may differ. Read-outs that look alike come from different tables or passages of the source. Blank lines part the entries; values can stand above or below the molecule they belong to.

Legend:
meprin α [1] = molecular target: T1, meprin α (Homo sapiens, UniProt Q16819); test: Meprin α LOPAC pilot screen; type: biochemical; conditions: 18 μM, hit cutoff 25% inhibition
T1 sequence (Q16819 66-653 limits assumed): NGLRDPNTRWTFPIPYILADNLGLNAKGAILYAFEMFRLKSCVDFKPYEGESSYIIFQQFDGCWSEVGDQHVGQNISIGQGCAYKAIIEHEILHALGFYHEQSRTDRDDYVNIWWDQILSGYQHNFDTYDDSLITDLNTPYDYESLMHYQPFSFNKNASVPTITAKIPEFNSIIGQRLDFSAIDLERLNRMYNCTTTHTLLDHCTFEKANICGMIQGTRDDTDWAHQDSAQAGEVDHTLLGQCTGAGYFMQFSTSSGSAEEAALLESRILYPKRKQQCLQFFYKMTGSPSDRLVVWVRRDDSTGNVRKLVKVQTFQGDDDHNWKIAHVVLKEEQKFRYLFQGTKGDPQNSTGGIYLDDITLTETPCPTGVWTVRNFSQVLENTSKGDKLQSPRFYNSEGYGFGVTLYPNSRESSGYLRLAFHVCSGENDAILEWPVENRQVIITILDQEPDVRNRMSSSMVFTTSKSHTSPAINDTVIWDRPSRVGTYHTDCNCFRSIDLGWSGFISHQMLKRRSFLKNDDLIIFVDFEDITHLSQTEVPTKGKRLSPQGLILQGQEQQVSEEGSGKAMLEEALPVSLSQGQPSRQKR
How it was run: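 Single-point FRET screen of 1,280 library compounds at 18 μM nominal final concentration, on four plates. Trypsin-activated recombinant human meprin α (2x solution 2.6 nM, Hepes/Brij-35 pH 7.5) was pre-incubated 30 min at RT with test compound added by pin tool. 2x (MCA)-YVADAPK-(K-ε-DNP) at 20 μM was then added for 1 h at RT. Read at ex 324/em 393 nm.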

meprin α [2] = molecular target: T1, meprin α; test: Meprin α HTS FRET assay, dose response; type: biochemical
How it was run: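 Recombinant human Strep-tagged meprin α was expressed in baculovirus-infected BTI-TN-5B1-4 cells, trypsin-activated, then freed of trypsin. It was used as a 2x solution at 2.6 nM in 50 mM Hepes, 0.01% Brij-35, pH 7.5. Test compound was pre-incubated 30 min at RT, then 2x (MCA)-YVADAPK-(K-ε-DNP) at 20 μM was added for 1 h at RT. Read at ex 324/em 393 nm. 3-fold dilutions in quadruplicate; 4-parameter fit; 0.1% or 1.0% DMSO.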

meprin β [3] = molecular target: T2, meprin β (Homo sapiens, UniProt Q16820); test: Meprin β HTS FRET assay, dose response; type: biochemical
T2 sequence (Q16820 62-614 limits assumed): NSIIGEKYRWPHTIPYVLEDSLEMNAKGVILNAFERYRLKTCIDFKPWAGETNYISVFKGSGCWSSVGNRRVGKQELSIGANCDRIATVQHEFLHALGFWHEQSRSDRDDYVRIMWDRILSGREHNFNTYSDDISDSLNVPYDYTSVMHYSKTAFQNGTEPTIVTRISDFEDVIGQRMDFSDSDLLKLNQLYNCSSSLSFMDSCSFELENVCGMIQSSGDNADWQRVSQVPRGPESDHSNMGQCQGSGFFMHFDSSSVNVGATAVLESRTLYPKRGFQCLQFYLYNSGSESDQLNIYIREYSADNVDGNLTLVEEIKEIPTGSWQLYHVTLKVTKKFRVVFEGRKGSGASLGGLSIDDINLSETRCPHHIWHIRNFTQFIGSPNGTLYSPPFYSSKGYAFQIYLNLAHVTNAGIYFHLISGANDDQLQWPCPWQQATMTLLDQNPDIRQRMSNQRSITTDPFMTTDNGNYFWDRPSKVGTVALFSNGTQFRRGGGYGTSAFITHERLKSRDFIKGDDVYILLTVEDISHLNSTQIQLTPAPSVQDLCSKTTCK
How it was run: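 Trypsin-activated meprin β (trypsin removed on immobilized ovomucoid) in 50 mM Hepes, 0.01% Brij-35, pH 7.5, added as 2x (0.15 nM) solution. Pin-transferred inhibitor was preincubated 30 min at RT. 2x (20 μM) (MCA)-EDEDED-(K-ε-DNP) was then added, run 1 h at RT, and read at ex 324/em 393 nm. A 3-fold dilution series was run in quadruplicate, and % inhibition was fitted with a 4-parameter equation. DMSO final was 0.1% or 1.0%.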

meprin α [4] = conditions: cited from earlier work
meprin β [5] = conditions: read-out: Ki meprin β; cited from earlier work
meprin β [6] = molecular target: T2, meprin β; test: Meprin β LOPAC pilot screen; type: biochemical; conditions: 18 μM; for meprin β LOPAC pilot screen outcome: hit cutoff 25% inhibition
MMP-2 = molecular target: T3, MMP-2 (Homo sapiens, UniProt P08253); test: Selectivity testing against zinc metalloproteases: MMP-2; type: biochemical; conditions: read-out: IC50 MMP-2; n = 3 Mean ± SD
T3 sequence (P08253 110-660): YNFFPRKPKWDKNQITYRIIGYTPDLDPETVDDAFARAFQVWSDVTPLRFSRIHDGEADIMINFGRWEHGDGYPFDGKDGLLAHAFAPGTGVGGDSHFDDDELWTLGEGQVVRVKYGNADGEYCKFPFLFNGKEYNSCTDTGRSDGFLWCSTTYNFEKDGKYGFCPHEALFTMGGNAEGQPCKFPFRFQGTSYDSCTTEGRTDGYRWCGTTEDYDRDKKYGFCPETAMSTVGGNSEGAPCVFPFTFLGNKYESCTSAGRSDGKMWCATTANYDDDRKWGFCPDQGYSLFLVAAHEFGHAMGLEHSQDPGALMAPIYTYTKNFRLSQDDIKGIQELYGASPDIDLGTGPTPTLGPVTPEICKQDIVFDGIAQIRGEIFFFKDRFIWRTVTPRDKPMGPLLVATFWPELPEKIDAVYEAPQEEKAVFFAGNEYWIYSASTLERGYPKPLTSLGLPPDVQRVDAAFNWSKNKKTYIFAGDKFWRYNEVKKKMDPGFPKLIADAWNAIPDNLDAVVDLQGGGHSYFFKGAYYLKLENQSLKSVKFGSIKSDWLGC

MMP-8 = MMP-8 (Homo sapiens, UniProt P22894); test: Selectivity testing against zinc metalloproteases: MMP-8; type: biochemical; conditions: read-out: IC50 MMP-8; n = 3 Mean ± SD
MMP-9 = MMP-9 (Homo sapiens, UniProt P14780); test: Selectivity testing against zinc metalloproteases: MMP-9; type: biochemical; conditions: read-out: IC50 MMP-9; n = 3 Mean ± SD
MMP-13 = MMP-13 (Homo sapiens, UniProt P45452); test: Selectivity testing against zinc metalloproteases: MMP-13; type: biochemical; conditions: read-out: IC50 MMP-13; n = 3 Mean ± SD
MMP-14 = MMP-14 (Homo sapiens, UniProt P50281); test: Selectivity testing against zinc metalloproteases: MMP-14; type: biochemical; conditions: read-out: IC50 MMP-14; n = 3 Mean ± SD
ADAM10 = molecular target: T4, ADAM10 (Homo sapiens, UniProt O14672); test: Selectivity testing against zinc metalloproteases: ADAM10; type: biochemical; conditions: read-out: IC50 ADAM10; n = 3 Mean ± SD
T4 sequence (O14672 214-748): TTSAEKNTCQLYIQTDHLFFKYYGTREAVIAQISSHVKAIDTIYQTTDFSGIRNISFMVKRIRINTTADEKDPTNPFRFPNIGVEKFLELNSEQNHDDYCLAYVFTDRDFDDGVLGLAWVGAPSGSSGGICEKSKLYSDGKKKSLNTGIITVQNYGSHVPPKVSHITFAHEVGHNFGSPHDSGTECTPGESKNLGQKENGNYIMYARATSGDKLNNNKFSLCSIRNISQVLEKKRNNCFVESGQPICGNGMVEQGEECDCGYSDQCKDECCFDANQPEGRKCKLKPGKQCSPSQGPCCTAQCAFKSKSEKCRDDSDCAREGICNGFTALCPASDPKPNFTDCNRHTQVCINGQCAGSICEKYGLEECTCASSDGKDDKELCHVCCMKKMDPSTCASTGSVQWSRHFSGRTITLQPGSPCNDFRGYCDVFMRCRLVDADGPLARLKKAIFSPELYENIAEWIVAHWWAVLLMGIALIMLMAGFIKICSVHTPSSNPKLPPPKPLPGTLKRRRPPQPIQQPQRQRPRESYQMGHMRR

ADAM17 = ADAM17 (Homo sapiens, UniProt P78536); test: Selectivity testing against zinc metalloproteases: ADAM17; type: biochemical; conditions: read-out: IC50 ADAM17; n = 3 Mean ± SD
meprin β [7] = molecular target: T2, meprin β; test: Meprin β inhibition kinetics / enzyme kinetics; type: biochemical
How it was run: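 Trypsin-activated meprin β at 1 nM was run with (MCA)-EDEDED-(K-ε-DNP) 0.5–25 μM plus varying inhibitor concentrations in 50 mM Hepes, 0.01% Brij-35, pH 7.5, at 25 °C. Fluorescence was read at ex 324/em 393 nm. Rates came from the linear portion of the progress curves. Ki and Ki′ came from nonlinear regression with a mixed-inhibition model. Mechanism came from the alpha parameter and was checked with Lineweaver-Burk plots.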

Sequence of MMP-9 (P14780 94-707, species assumed): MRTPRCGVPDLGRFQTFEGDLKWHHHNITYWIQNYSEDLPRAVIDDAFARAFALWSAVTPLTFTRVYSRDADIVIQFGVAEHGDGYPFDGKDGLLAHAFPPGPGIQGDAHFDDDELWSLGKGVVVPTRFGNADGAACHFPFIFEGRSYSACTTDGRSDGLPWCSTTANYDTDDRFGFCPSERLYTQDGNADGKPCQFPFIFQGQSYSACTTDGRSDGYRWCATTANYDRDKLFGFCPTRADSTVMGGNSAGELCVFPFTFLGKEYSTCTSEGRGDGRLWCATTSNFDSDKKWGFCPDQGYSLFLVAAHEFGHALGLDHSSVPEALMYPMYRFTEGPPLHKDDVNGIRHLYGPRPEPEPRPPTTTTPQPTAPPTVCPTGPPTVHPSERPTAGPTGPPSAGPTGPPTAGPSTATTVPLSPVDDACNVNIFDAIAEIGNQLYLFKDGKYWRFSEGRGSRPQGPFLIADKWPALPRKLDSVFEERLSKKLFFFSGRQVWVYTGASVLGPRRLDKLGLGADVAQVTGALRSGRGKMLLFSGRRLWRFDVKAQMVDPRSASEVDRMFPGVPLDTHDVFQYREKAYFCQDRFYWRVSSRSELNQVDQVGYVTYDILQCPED
Sequence of MMP-8 (P22894 101-467, species assumed): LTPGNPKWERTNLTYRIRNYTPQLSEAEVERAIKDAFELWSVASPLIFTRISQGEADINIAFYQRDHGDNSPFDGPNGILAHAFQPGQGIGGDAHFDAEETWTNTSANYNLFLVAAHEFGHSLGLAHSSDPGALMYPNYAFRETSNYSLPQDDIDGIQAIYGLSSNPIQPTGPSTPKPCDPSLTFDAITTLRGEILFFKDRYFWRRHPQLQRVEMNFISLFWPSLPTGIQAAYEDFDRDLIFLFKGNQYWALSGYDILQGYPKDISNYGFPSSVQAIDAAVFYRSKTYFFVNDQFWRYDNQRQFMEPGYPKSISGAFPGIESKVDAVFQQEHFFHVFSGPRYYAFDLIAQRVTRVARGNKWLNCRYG
Sequence of ADAM17 (P78536 215-824, species assumed): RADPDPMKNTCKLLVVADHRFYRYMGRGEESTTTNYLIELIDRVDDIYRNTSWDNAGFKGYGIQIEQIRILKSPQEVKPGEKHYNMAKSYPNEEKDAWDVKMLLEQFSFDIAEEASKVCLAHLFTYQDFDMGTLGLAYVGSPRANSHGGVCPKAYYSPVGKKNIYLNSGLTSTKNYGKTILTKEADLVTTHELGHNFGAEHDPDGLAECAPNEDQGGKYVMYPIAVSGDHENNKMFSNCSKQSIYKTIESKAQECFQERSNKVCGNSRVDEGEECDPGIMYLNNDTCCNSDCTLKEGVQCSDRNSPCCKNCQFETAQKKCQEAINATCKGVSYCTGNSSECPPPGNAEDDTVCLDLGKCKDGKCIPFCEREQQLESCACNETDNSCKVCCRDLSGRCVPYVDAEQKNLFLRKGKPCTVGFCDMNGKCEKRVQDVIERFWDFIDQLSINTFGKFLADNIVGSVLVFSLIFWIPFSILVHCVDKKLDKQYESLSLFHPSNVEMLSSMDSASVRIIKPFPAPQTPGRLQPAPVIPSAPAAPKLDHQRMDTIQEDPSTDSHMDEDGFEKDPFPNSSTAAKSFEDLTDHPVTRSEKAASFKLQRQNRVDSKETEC

SMILES: O.c1cnc2c(c1)ccc1cccnc12 [1,10-phenanthroline monohydrate]
meprin α LOPAC pilot screen outcome (meprin α [1]): inactive | meprin β LOPAC pilot screen outcome (meprin β [6]): inactive

SMILES: N.N.O=C([O-])C1(C(=O)[O-])CCC1.[Pt+2] [Carboplatin, carboplatin]
% inhibition meprin β in pilot screen (meprin β [6]): negative inhibition values | meprin β LOPAC pilot screen outcome (meprin β [6]): selective hits

SMILES: c1ccc(-c2ccccn2)nc1 [2,2′-bipyridyl]
meprin α LOPAC pilot screen outcome (meprin α [1]): inactive | meprin β LOPAC pilot screen outcome (meprin β [6]): inactive

SMILES: CNC(=O)[C@H](Cc1c[nH]c2ccccc12)NC(=O)[C@@H](CC(=O)NO)CC(C)C [galardin]
Ki (meprin β [5]): 8.9 ± 0.71 µM

SMILES: CNC(=O)[C@H](Cc1ccccc1)NC(=O)[C@H](CC(C)C)[C@H](CSc1cccs1)C(=O)NO [batimastat]
Ki (meprin β [5]): 18 ± 2.2 µM

Continued, in another order:

meprin α LOPAC pilot screen outcome (meprin α [1]): selective hits
SMILES: CCN(CC)CCNC(=O)c1ccc(NC(C)=O)cc1.Cl [N-Acetylprocainamide hydrochloride]

IC50 (meprin α [2]; IC50 meprin α, 0.1% DMSO): 0.0015 ± 7e-05 µM | IC50 (meprin α [2]; IC50 meprin α, 1.0% DMSO): 0.0025 ± 0.0001 µM | IC50 (meprin β [3]; IC50 meprin β, 0.1% DMSO): 5.2 ± 0.1 µM | IC50 (meprin β [3]; IC50 meprin β, 1.0% DMSO): 4.5 ± 0.1 µM | meprin α LOPAC pilot screen outcome (meprin α [1]): meprin α selective | meprin α LOPAC pilot screen outcome (meprin α [1]; listed as Actinonin): selective hits
SMILES: CCCCC[C@H](CC(=O)NO)C(=O)N[C@H](C(=O)N1CCC[C@H]1CO)C(C)C [actinonin]
fold more potent inhibition of meprin α than meprin β (meprin α [4]; ratio of Ki values): 100 fold | Ki (meprin α [4]; read-out: Ki meprin α): 0.02 µM | Ki (meprin β [5]): 2 µM

meprin α LOPAC pilot screen outcome (meprin α [1]): selective hits
SMILES: CC(=O)c1ccc(S(=O)(=O)NC(=O)NC2CCCCC2)cc1 [Acetohexamide]

IC50 (meprin α [2]; read-out: IC50 Meprin α, selectivity testing, n = 3 Mean ± SD): 67 ± 4.5 µM | potency differential meprin β versus meprin α (meprin β [3]; ratio of IC50 values): ~1000 fold | selectivity ratio meprin β versus MMP-8 (meprin β [3]; ratio of IC50 values): approximately 12 fold | IC50 (meprin β [3]; read-out: IC50 Meprin β, selectivity testing, n = 3 Mean ± SD): 0.08 ± 0.005 µM | IC50 (MMP-2): 31 ± 2 µM | IC50 (MMP-8): 1 ± 0.1 µM | IC50 (MMP-9): 40 ± 2.5 µM | IC50 (MMP-13): 69 ± 4.3 µM | IC50 (MMP-14): 73 ± 7 µM | IC50 (ADAM10): 19 ± 1.1 µM | IC50 (ADAM17): 91 ± 7.1 µM | Ki lower than IC50, fold (meprin β [7]; meprin β Ki versus HTS IC50): 10 fold | α = Ki/Ki′ (meprin β [7]; mixed-model inhibition, non-linear regression): 36 ± 27 | Ki (meprin β [7]; read-out: Ki meprin β, substrate (MCA)-EDEDED-(K-ε-DNP), mixed inhibition model): 0.008 ± 0.0024 µM | meprin β LOPAC pilot screen outcome (meprin β [6]): selective hits
SMILES: Cc1nc(N=Nc2cc(S(=O)(=O)[O-])c3cc([N+](=O)[O-])cc(S(=O)(=O)[O-])c3c2)c(COP(=O)([O-])[O-])c(C=O)c1O.[Na+].[Na+].[Na+].[Na+] [PPNDS, Pyridoxal-5′-phosphate-6-(2′-naphthylazo-6′-nitro-4′,8′-disulfonate) tetrasodium]
mechanism of inhibition of meprin β (meprin β [7]; non-linear regression and Lineweaver-Burke plots): pure competitive inhibition modality; also recorded: pure competitive inhibition mechanism

meprin α LOPAC pilot screen outcome (meprin α [1]): inactive | meprin β LOPAC pilot screen outcome (meprin β [6]): inactive
SMILES: CC(C)C[C@H](NC(=O)[C@H](O)[C@H](N)Cc1ccccc1)C(=O)O.Cl [epibestatin HCl]

meprin α LOPAC pilot screen outcome (meprin α [1]): selective hits
SMILES: O=C(O)[C@@H]1C[C@H](C(=O)O)N1 [cis-Azetidine-2,4-dicarboxylic acid]

meprin α LOPAC pilot screen outcome (meprin α [1]): inactive | meprin β LOPAC pilot screen outcome (meprin β [6]): inactive
SMILES: O=P(O)(O)C(Cl)(Cl)P(=O)(O)O [clodronic acid]
